Reference: ChEMBL document CHEMBL2417469, “Synthesis of novel analogs of 2-pyrazoline obtained from [(7-chloroquinolin-4-yl)amino]chalcones and hydrazine as potential antitumor and antimalarial agents” (Eur J Med Chem, 2013)

Key:
Assay type in all cases: functional
Plasmodium falciparum = assay: Antimalarial activity against Plasmodium falciparum NF54 infected in human serum at 20 ug/ml after 48 hrs by fluorometric method
Procedure, shortened: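 Asynchronous P. falciparum NF54 at 1.5–2% parasitemia, 5% hematocrit in RPMI with 10% human serum, exposed 48 h at 37 °C under 90% N2/5% CO2/5% O2 at the stated concentration; parasite DNA stained with ethidium bromide after proteinase K lysis; viability % = (Flu treated − medium)/(Flu untreated − medium) ×100; triplicate.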

MDA-MB-468 = assay: Cytotoxicity against human MDA-MB-468 cells after 48 hrs by SRB assay; settings: MDA-MB-468, 48 h
Procedure, shortened: (§1)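 NCI 60-cell-line screen. Cells preincubated 24 h at 37 °C, 5% CO2; time-zero plates TCA-fixed. Compounds dissolved in DMSO and tested at five concentrations (100, 10, 1.0, 0.1, 0.01 µM) for 48 h continuous exposure. Adherent cells fixed with cold TCA (10% final), then SRB stained; absorbance at 515 nm. GI50, TGI and LC50 calculated from growth relative to time-zero and untreated controls.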

BT-549 = assay: Cytotoxicity against human BT549 cells after 48 hrs by SRB assay; settings: BT-549, 48 h; procedure, shortened: as §1
Hs-578T = assay: Cytotoxicity against human Hs578T cells after 48 hrs by SRB assay; procedure, shortened: as §1
MCF7 = assay: Cytotoxicity against human MCF7 cells after 48 hrs by SRB assay; settings: MCF7, 48 h; for CC50: read-out: LC50 (the source's name); procedure, shortened: as §1
CAKI-1 = assay: Cytotoxicity against human Caki1 cells after 48 hrs by SRB assay; settings: CAKI-1, 48 h; procedure, shortened: as §1
RXF 393 = assay: Cytotoxicity against human RXF393 cells after 48 hrs by SRB assay; settings: RXF 393, 48 h; procedure, shortened: as §1
ACHN = assay: Cytotoxicity against human ACHN cells after 48 hrs by SRB assay; settings: for CC50: read-out: LC50 (the source's name); procedure, shortened: as §1
SK-OV-3 = assay: Cytotoxicity against human SKOV3 cells after 48 hrs by SRB assay; settings: SK-OV-3, 48 h; procedure, shortened: as §1
NCI/ADR-RES = assay: Cytotoxicity against human NCI/ADR-RES cells after 48 hrs by SRB assay; settings: for CC50: read-out: LC50 (the source's name); procedure, shortened: as §1
OVCAR-8 = assay: Cytotoxicity against human OVCAR8 cells after 48 hrs by SRB assay; settings: OVCAR-8, 48 h; procedure, shortened: as §1
OVCAR-5 = assay: Cytotoxicity against human OVCAR5 cells after 48 hrs by SRB assay; settings: OVCAR-5, 48 h; procedure, shortened: as §1
IGROV-1 = assay: Cytotoxicity against human IGROV1 cells after 48 hrs by SRB assay; settings: IGROV-1, 48 h; procedure, shortened: as §1
U-251 = assay: Cytotoxicity against human U251 cells after 48 hrs by SRB assay; settings: U-251, 48 h; for CC50: read-out: LC50 (the source's name)
Procedure, shortened: (§2)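 NCI 60-cell screen. Cells grew 24 h (37 °C, 5% CO2) before compound was added. Compounds were in DMSO and diluted in medium with gentamicin, then tested at five levels (100, 10, 1.0, 0.1, 0.01 µM) with 48 h continuous exposure. Adherent cells were fixed with TCA (10% final) and stained with 0.4% SRB, absorbance read at 515 nm. A time-zero plate was included. LC50 is the concentration giving 50% loss of protein relative to time zero.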

SF-539 = assay: Cytotoxicity against human SF539 cells after 48 hrs by SRB assay; settings: SF-539, 48 h; for CC50: read-out: LC50 (the source's name); procedure, shortened: as §1
SW-620 = assay: Cytotoxicity against human SW620 cells after 48 hrs by SRB assay; settings: SW-620, 48 h; procedure, shortened: as §2
SF-268 = assay: Cytotoxicity against human SF268 cells after 48 hrs by SRB assay; settings: SF-268, 48 h; procedure, shortened: as §1
HCT-15 = assay: Cytotoxicity against human HCT15 cells after 48 hrs by SRB assay; settings: HCT-15, 48 h; procedure, shortened: as §1
HT-29 = assay: Cytotoxicity against human HT-29 cells after 48 hrs by SRB assay; settings: HT-29, 48 h; procedure, shortened: as §1
NCI-H460 = assay: Cytotoxicity against human NCI-H460 cells after 48 hrs by SRB assay; settings: NCI-H460, 48 h; procedure, shortened: as §1
[1] = Cytotoxicity against human EKVX cells after 48 hrs by SRB assay; procedure, shortened: as §1
SR = assay: Cytotoxicity against human SR cells after 48 hrs by SRB assay; procedure, shortened: as §2
K562 = assay: Cytotoxicity against human K562 cells after 48 hrs by SRB assay; settings: K562, 48 h; procedure, shortened: as §1
HL-60(TB) = assay: Cytotoxicity against human HL-60(TB) cells after 48 hrs by SRB assay; settings: HL-60, 48 h; for CC50: read-out: LC50 (the source's name); procedure, shortened: as §1

Compound `O=CN1N=C(c2cccc(Nc3ccnc4cc(Cl)ccc34)c2)CC1c1ccc(Cl)cc1` (centres undefined) has an inhibition at 20 µg/mL (Plasmodium falciparum) of 7%, a GI50 (MDA-MB-468) of 420 nM and an LC50 (MDA-MB-468) greater than 100000 nM. The GI50 (BT-549) was 1360 nM, the LC50 (50% net cell kill vs time zero) (BT-549) was greater than 100000 nM and the GI50 (Hs-578T) was 1970 nM. For the same compound, the LC50 (50% net cell kill) (Hs-578T) was greater than 100000 nM, the GI50 (MCF7) was 810 nM and the CC50 (MCF7) was greater than 100000 nM. For the same compound, the GI50 (CAKI-1) was 950 nM, the LC50 (CAKI-1) was greater than 100000 nM and the GI50 (RXF 393) was 3080 nM. It also gave an LC50 (concentration killing 50% of cells) (RXF 393) greater than 100000 nM, a GI50 (ACHN) of 5180 nM and a CC50 (ACHN) greater than 100000 nM. For the same compound, the GI50 (SK-OV-3) was 3480 nM, the LC50 (concentration killing 50% of cells) (SK-OV-3) was greater than 100000 nM and the GI50 (NCI/ADR-RES) was 760 nM. The CC50 (NCI/ADR-RES) was greater than 100000 nM, the GI50 (OVCAR-8) was 3800 nM and the LC50 (50% net cell kill) (OVCAR-8) was greater than 100000 nM. For the same compound, the GI50 (OVCAR-5) was greater than 100000 nM, the LC50 (OVCAR-5) was greater than 100000 nM and the GI50 (IGROV-1) was 760 nM. For the same compound, the LC50 (concentration killing 50% of cells relative to time zero) (IGROV-1) was greater than 100000 nM, the GI50 (U-251) was 1290 nM and the CC50 (U-251) was greater than 100000 nM. The GI50 (SF-539) was 3780 nM, the CC50 (SF-539) was greater than 100000 nM and the GI50 (SW-620) was 560 nM. For the same compound, the LC50 (SW-620) was greater than 100000 nM, the GI50 (SF-268) was 4370 nM and the LC50 (SF-268) was greater than 100000 nM. The GI50 (HCT-15) was 900 nM, the LC50 (concentration killing 50% of cells relative to time zero) (HCT-15) was greater than 100000 nM and the GI50 (HT-29) was 480 nM. It also gave an LC50 (HT-29) greater than 100000 nM, a GI50 (NCI-H460) of 790 nM and an LC50 (NCI-H460) greater than 100000 nM. For the same compound, the GI50 [1] was greater than 100000 nM, the LC50 [1] was greater than 100000 nM and the GI50 (SR) was 370 nM. For the same compound, the LC50 (SR) was greater than 100000 nM, the GI50 (K562) was 410 nM and the LC50 (concentration killing 50% of cells) (K562) was greater than 100000 nM. It also gave a GI50 (HL-60(TB)) of 1100 nM and a CC50 (HL-60(TB)) of 40200 nM.

Work on `O=CN1N=C(c2cccc(Nc3ccnc4cc(Cl)ccc34)c2)CC1c1ccccc1` (centres undefined) yielded an inhibition at 20 µg/mL (Plasmodium falciparum) of 0%, a GI50 (MDA-MB-468) of 220 nM and an LC50 (MDA-MB-468) greater than 100000 nM. It also gave a GI50 (BT-549) of 210 nM, an LC50 (50% net cell kill vs time zero) (BT-549) of 30900 nM and a GI50 (Hs-578T) of 290 nM. For the same compound, the LC50 (50% net cell kill) (Hs-578T) was greater than 100000 nM, the GI50 (MCF7) was 340 nM and the CC50 (MCF7) was greater than 100000 nM. The GI50 (CAKI-1) was 330 nM, the LC50 (CAKI-1) was 35300 nM and the GI50 (RXF 393) was 390 nM. For the same compound, the LC50 (concentration killing 50% of cells) (RXF 393) was greater than 100000 nM, the GI50 (ACHN) was 860 nM and the CC50 (ACHN) was greater than 100000 nM. The GI50 (SK-OV-3) was 330 nM, the LC50 (concentration killing 50% of cells) (SK-OV-3) was greater than 100000 nM and the GI50 (NCI/ADR-RES) was 290 nM. For the same compound, the CC50 (NCI/ADR-RES) was greater than 100000 nM, the GI50 (OVCAR-8) was 510 nM and the LC50 (50% net cell kill) (OVCAR-8) was 56000 nM. The GI50 (OVCAR-5) was 1380 nM, the LC50 (OVCAR-5) was greater than 100000 nM and the GI50 (IGROV-1) was 820 nM. The LC50 (concentration killing 50% of cells relative to time zero) (IGROV-1) was greater than 100000 nM, the GI50 (U-251) was 370 nM and the CC50 (U-251) was 5070 nM. The GI50 (SF-539) was 310 nM, the CC50 (SF-539) was 35700 nM and the GI50 (SW-620) was 350 nM. It also gave an LC50 (SW-620) greater than 100000 nM, a GI50 (SF-268) of 1040 nM and an LC50 (SF-268) greater than 100000 nM. It also gave a GI50 (HCT-15) of 520 nM, an LC50 (concentration killing 50% of cells relative to time zero) (HCT-15) greater than 100000 nM and a GI50 (HT-29) of 320 nM. For the same compound, the LC50 (HT-29) was 4320 nM, the GI50 (NCI-H460) was 410 nM and the LC50 (NCI-H460) was greater than 100000 nM. For the same compound, the GI50 [1] was 950 nM, the LC50 [1] was greater than 100000 nM and the GI50 (SR) was 200 nM. The LC50 (SR) was greater than 100000 nM, the GI50 (K562) was 260 nM and the LC50 (concentration killing 50% of cells) (K562) was greater than 100000 nM. The GI50 (HL-60(TB)) was 200 nM and the CC50 (HL-60(TB)) was 4560 nM.
